Assay outcomes deposited in PubChem by several laboratories.
NPY Y1 blocker: NPY-Y1 receptor antagonists, primary screen, cell-based | Neuropeptide Y receptor type 1 (Homo sapiens), P25929 | inhibition, % at 3.6 µM | 200,000 compounds, 1% hits | HEK293-CNG Y1 cells, membrane potential fluorescence; NPY at EC95, then isoproterenol;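 active = inhibition above the campaign mean inhibition of all tested compounds plus 3 SD, cut at about 20% in these data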
Target sequence (P25929 whole entry, looked up): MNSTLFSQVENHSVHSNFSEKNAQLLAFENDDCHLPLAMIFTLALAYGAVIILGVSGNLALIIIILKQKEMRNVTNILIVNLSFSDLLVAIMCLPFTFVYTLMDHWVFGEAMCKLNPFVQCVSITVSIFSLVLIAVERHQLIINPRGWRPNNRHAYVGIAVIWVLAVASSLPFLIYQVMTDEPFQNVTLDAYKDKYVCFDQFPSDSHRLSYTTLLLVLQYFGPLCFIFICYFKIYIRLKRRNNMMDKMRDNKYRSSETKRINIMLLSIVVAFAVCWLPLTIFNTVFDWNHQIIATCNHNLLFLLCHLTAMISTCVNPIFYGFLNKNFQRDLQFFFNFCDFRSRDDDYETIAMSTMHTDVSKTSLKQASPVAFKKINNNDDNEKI
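Material: HEK293 cells with Y1 receptor plus CNG channel; times: compound incubation 1 h at room temperature, readout 45 min post-stimulation; signal: fluorescence, membrane potential probe; read-out basis: fluorescence ratio normalized to % inhibition between controls; benchmarks: full-block control isoproterenol-only wells, zero-block control NPY plus isoproterenol wells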
NPY-Y2 PAM-ag: NPY-Y2 potentiators or agonists, primary screen, cell-based; cells expressing NPY-Y2, potentiator/agonist read-out; activation, % at 3.6 µM; 220,000 compounds, 0.45% hits; AID 1359, 2008; in the data active = activation above about 27%;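 also: cells stimulated with NPY near EC25 plus isoproterenol at EC100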
Target sequence (P49146 whole entry, looked up): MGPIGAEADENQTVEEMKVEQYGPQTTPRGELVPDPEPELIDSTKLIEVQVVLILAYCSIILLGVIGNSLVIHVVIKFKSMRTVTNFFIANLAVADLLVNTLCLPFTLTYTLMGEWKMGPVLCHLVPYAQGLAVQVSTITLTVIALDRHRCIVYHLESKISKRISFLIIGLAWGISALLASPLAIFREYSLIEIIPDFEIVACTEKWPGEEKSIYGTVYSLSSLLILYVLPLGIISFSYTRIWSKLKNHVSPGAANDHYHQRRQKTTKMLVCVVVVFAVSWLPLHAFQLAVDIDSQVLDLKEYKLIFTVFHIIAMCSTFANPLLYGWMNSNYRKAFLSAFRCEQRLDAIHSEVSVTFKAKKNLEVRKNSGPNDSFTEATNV
NPY-Y2 antag: NPY-Y2 receptor antagonists, primary screen, cell-based; NPY-Y2 expressing cells, antagonist mode; 140,000 compounds, 0.99% hits; inhibition, % at 2.7 µM; Neuropeptide Y receptor type 2 (Homo sapiens), P49146; in the data active = inhibition above about 17%
NPY1 pot ag: NPY-Y1 receptor potentiators or agonists, primary screen, cell-based; Neuropeptide Y receptor type 1 (Homo sapiens), P25929; NPY-Y1 expressing cells, potentiator/agonist activation; activation, % at 3.6 µM; 220,000 compounds, 0.37% hits; in the data active = activation above about 33%, passing the limit was not always enough;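 also: cells stimulated with NPY at EC10 then isoproterenol at EC100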
Mdm2 ligase inh: MDM2-luciferase reporter signal enhancers, primary screen, MDM2 E3 ligase inhibitor project, cell-based, luminescence, 1536-well. E3 ubiquitin-protein ligase Mdm2 (Homo sapiens), Q00987. signal enhancement, % at 5 µM. cell-based MDM2 ubiquitination luciferase reporter, 2 h; 0 = plate control, 100 = twice control, blank-subtracted. 210,000 compounds, 0.11% hits;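 active = signal enhancement of 30% or more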;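 also: luminescence tracks abundance of the self-degrading MDM2-luciferase fusion protein; higher signal means inhibition of MDM2 E3 ligase activity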
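Material: Stable MDM2–luciferase fusion reporter cells | Amount: 2000 cells seeded into each well | Dosing: One concentration, 5 µM, with 0.2% DMSO | Incubation: 4 h cell settling then 2 h compound exposure, 37 °C | Measured by: Luciferase luminescence | Read-out basis: % enhancement relative to plate controls after blank subtraction | Benchmarks: Control and blank well means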
Measles CPE: compounds protecting cells from measles virus cytopathic effect, primary screen, measles RdRp inhibitor project, single point, MLSMR library, absorbance; Measles virus-infected cells, CPE protection; protection (pct of control), % at 4 µM; 140,000 compounds, 1.5% hits; AID 841, 2007; in the data active = protection mostly above about 24%, no sharp cut-off; inactive = mostly below about 26%
NPY-Y1 pot conf: NPY-Y1 potentiators or agonists, confirmation, cell-based. activation, % at 3.6 µM. cell-based NPY-Y1 potentiator/agonist assay. AID 1546, 2009. shares compounds with NPY1 pot ag. 280 compounds, 20% hits; in the data active = activation above about 45%;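 also: cells challenged with NPY at its EC10 plus isoproterenol stimulus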
NPY-Y2 counter: NPY-Y2 potentiators or agonists, counter-screen for NPY-Y1 potentiator project, cell-based, fluorescence; HEK293-CNG cells, membrane-potential fluorescence (FLIPR), 1536-well; shares compounds with NPY1 pot ag; activation, % at 3.6 µM; 280 compounds, 20% hits
NPY-Y1 agonist: NPY-Y1 direct agonists without NPY, confirmation, counter-screen for NPY-Y1 potentiator project, cell-based, fluorescence | shares compounds with NPY1 pot ag | HEK293 Y1-CNGC, membrane potential fluorescence, agonist mode | activation, % at 3.6 µM | 280 compounds, 50% hits;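 active = percent activation above the mean of DMSO-only control wells plus 3 SD of those wells, cut at about 18% in these data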;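 also: cells challenged with isoproterenol plus Ro 20-1724 with no NPY in test wells; Y1 agonism lowers isoproterenol-driven cAMP and reduces probe fluorescence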
NPY-Y2 ag: NPY-Y2 direct agonists without NPY, counter-screen for NPY-Y1 potentiator project, cell-based, fluorescence; 280 compounds, 67% hits; shares compounds with NPY1 pot ag; HEK293 Y2-CNGC, membrane potential fluorescence, agonist mode; activation, % at 3.6 µM;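 active = activation above the solvent-only control wells' mean plus 3 SD, cut at about 11% in these data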;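 also: agonism lowers cAMP so well fluorescence drops in active wells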
CNGC counter: CNGC cAMP sensor activity inhibitors, counter-screen for NPY-Y1 potentiator/agonist project, cell-based, HEK293-CNG parental, membrane potential fluorescence, Y1 set | inhibition, % at 3.6 µM | AID 1704, 2009 | 280 compounds, 42% hits | isoproterenol cAMP | shares compounds with NPY1 pot ag;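 active = inhibition above the mean of stimulated solvent-only control wells plus 3 SD, cut at about 22% in these data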
NPY-Y2 pot conf: NPY-Y2 potentiators or agonists, confirmation, cell-based; shares compounds with NPY-Y2 PAM-ag; cell-based NPY-Y2 potentiator/agonist assay; activation, % at 3.6 µM; 450 compounds, 20% hits; AID 1539, 2009
NPY-Y1 counter: NPY-Y1 potentiators or agonists, counter-screen for NPY-Y2 potentiator project, cell-based, fluorescence | 450 compounds, 20% hits | shares compounds with NPY-Y2 PAM-ag | AID 1651, 2009 | activation, % at 3.6 µM | Y1 HEK293-CNG cells, membrane potential fluorescence; in the data active = activation above about 45%;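 also: cells stimulated with submaximal NPY then isoproterenol with phosphodiesterase inhibitor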
NPY-Y1 ag 2: NPY-Y1 direct agonists, selectivity assay for NPY-Y2 potentiator project, cell-based, fluorescence | shares compounds with NPY-Y2 PAM-ag | HEK293 Y1-CNGC, membrane potential fluorescence, agonism | activation, % at 3.6 µM | 450 compounds, 37% hits;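 active = activation above the mean of DMSO-only control wells plus 3 SD, cut at about 18% in these data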;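 also: cells stimulated with 1 µM isoproterenol plus the PDE inhibitor Ro 20-1724; Y1 agonists lower the membrane potential dye signal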
CNGC inh: CNGC cAMP sensor activity inhibitors, counter-screen for NPY-Y2 potentiator project, cell-based, HEK293-CNG parental, membrane potential fluorescence; shares compounds with NPY-Y2 PAM-ag; isoproterenol cAMP; inhibition, % at 3.6 µM; 450 compounds, 32% hits;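 active = inhibition above the control-well mean plus 3 SD of those wells, cut at about 22% in these data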
NPY-Y2 ag 2: NPY-Y2 direct agonists, counter-screen for NPY-Y2 potentiator project, cell-based, fluorescence; 450 compounds, 56% hits; shares compounds with NPY-Y2 PAM-ag; activation, % at 3.6 µM; HEK293 Y2/CNGC cells, membrane potential fluorescence, agonist mode;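 active = activation above the mean of solvent-only control wells plus 3 SD, cut at about 10% in these data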;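 also: cells stimulated by isoproterenol with no NPY added so direct agonism is tested; agonism lowers probe fluorescence through less cAMP and CNG channel opening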
Large screens that a line does not name were inactive (follow-up assays come after a bar, where shown); ! = not confirmed by another sample. Hits are enriched below; roughly 2.8% of the tested compounds scored in any of these assays. Rule as the data show it, unless noted: active = activation above about 33%; inactive = the rest.

O=c1c2ccccc2[nH]c(=S)n1-c1ccc(Br)cc1	NPY-Y2 PAM-ag 32 (no result: NPY-Y2 antag, Measles CPE) | NPY-Y2 pot conf inactive | NPY-Y1 counter inactive | NPY-Y1 ag 2 inactive | CNGC inh inactive | NPY-Y2 ag 2 inactive
O=P(O)(Oc1ccccc1)OC(c1ccccc1)C(F)(F)C(F)(F)F (centres undefined)	none (no result: NPY-Y2 antag, Measles CPE)
O=c1c2cc(Br)ccc2[nH]c(=S)n1-c1ccccc1	none (no result: NPY-Y2 antag, Measles CPE)
N#Cc1cc(F)c(N2CCNCC2)cc1Cl	none
CC(=O)c1ccc(OC(C)C)c(Cc2c(O)[nH]c(=S)[nH]c2=O)c1	none (no result: NPY-Y2 antag, Measles CPE)
N#Cc1ccc(/C=C/C(=O)O)cc1	none (no result: NPY Y1 blocker, NPY-Y2 antag, Measles CPE)
O=C1NC(=O)N(CC2CCCO2)C(=O)/C1=C/c1cccs1 (centres undefined)	NPY-Y2 PAM-ag 41 (no result: NPY Y1 blocker, NPY-Y2 antag, Measles CPE) | NPY-Y2 pot conf inactive | NPY-Y1 counter inactive | NPY-Y1 ag 2 inactive | CNGC inh inactive | NPY-Y2 ag 2 inactive
Cc1cccc(N2CCc3c2nc2ccccc2c3N)c1	NPY-Y2 PAM-ag 68! | NPY-Y2 pot conf inactive | NPY-Y1 counter inactive | NPY-Y1 ag 2 inactive | CNGC inh inactive | NPY-Y2 ag 2 23
Cc1nn(Cc2ccccc2)c(Cl)c1C(=O)OCC(=O)Nc1cccc2ccccc12	NPY-Y2 PAM-ag 45 (no result: Measles CPE) | NPY-Y2 pot conf inactive | NPY-Y1 counter inactive | NPY-Y1 ag 2 inactive | CNGC inh inactive | NPY-Y2 ag 2 inactive
Clc1cccc(N2CCNCC2)c1Cl	NPY-Y2 PAM-ag 32 (no result: Mdm2 ligase inh) | NPY-Y2 pot conf inactive | NPY-Y1 counter inactive | NPY-Y1 ag 2 inactive | CNGC inh inactive | NPY-Y2 ag 2 inactive
CCN(CC)CC(O)c1ccc(C2CCCC2)cc1 (centres undefined)	none
COc1ccc(O)c2c(=O)c3c(OC)cc4c(c3oc12)C1C=COC1O4 (centres undefined)	NPY1 pot ag 56 (no result: NPY Y1 blocker, NPY-Y2 antag, Measles CPE) | NPY-Y1 pot conf 73 | NPY-Y2 counter 63 | NPY-Y1 agonist 69 | NPY-Y2 ag 64 | CNGC counter 67
CCOC(=O)c1c(-n2c(C)cc(C=C3C(=O)NC(=O)NC3=O)c2C)sc2c1CCCC2	NPY1 pot ag 39 | NPY-Y1 pot conf 93 | NPY-Y2 counter 73 | NPY-Y1 agonist 77 | NPY-Y2 ag 68 | CNGC counter 28
O=C1Nc2ccccc2/C1=C/c1nc2ccccc2c(=O)n1-c1ccc(O)cc1	NPY-Y2 PAM-ag 42 (no result: NPY Y1 blocker, NPY-Y2 antag, Measles CPE) | NPY-Y2 pot conf 33 | NPY-Y1 counter inactive | NPY-Y1 ag 2 29 | CNGC inh 35 | NPY-Y2 ag 2 33
Cc1cc(Cl)ccc1C(=O)C1CCCN(C2CCSCC2)C1 (centres undefined)	none (no result: NPY-Y2 antag, Mdm2 ligase inh, Measles CPE)
CCN(CC)c1ccc(/C=C2/C(=O)NC(=O)N(CC3CCCO3)C2=O)cc1 (centres undefined)	none
Cc1nonc1OCCNc1ccc([N+](=O)[O-])c2cccnc12	none
CC(C)(O)[C@H]1O[C@H]2CC[C@@]3(C)[C@@](O)(CC[C@H]4Cc5c([nH]c6ccccc56)[C@@]43C)C2=CC1=O	NPY1 pot ag 43 (no result: NPY-Y2 antag, Measles CPE) | NPY-Y1 pot conf 49 | NPY-Y2 counter 41 | NPY-Y1 agonist 53 | NPY-Y2 ag 43 | CNGC counter 44
